pKi: −log10 of the molar value.
Assays:
[1] = molecular target: T1, 6,7-dimethyl-8-ribityllumazine synthase (Mycobacterium tuberculosis, UniProt P9WHE9); test: Inhibition of Mycobacterium tuberculosis recombinant lumazine synthase at enzyme-inhibitor complex state after 30 mins by fluorescence assay
How it was run: (§1)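 Recombinant M. tuberculosis lumazine synthase (2 μM) in 100 mM Tris-HCl pH 7.0, 100 mM NaCl, 5 mM DTT, 2% DMSO. Dihydroxybutanone phosphate was fixed at 100 μM, pyrimidinedione substrate varied 3–100 μM, and inhibitor 0–200 μM. Reactions were started with the pyrimidinedione substrate. Lumazine formation was read at 408 nm for 30 min at 27 °C. Velocity–substrate data were fitted by nonlinear regression to alternative inhibition models.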

[2] = Inhibition of Mycobacterium tuberculosis recombinant riboflavin synthase at […] state after 30 mins by fluorescence assay
How it was run: (§2)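 Recombinant M. tuberculosis riboflavin synthase (1 μM) in 100 mM Tris-HCl pH 7.0, 100 mM NaCl, 5 mM DTT, 2% DMSO. 6,7-Dimethyl-8-ribityllumazine substrate was varied 3–60 μM and inhibitor 0–200 μM. Reactions were started with substrate. Riboflavin formation was monitored at 470 nm for 30 min at 27 °C. Velocity–substrate data for all inhibitor levels were fitted by nonlinear regression to alternative inhibition models.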

[3] = molecular target: T1, 6,7-dimethyl-8-ribityllumazine synthase; test: Inhibition of Mycobacterium tuberculosis recombinant lumazine synthase at enzyme-substrate-inhibitor complex state after 30 mins by fluorescence assay; how it was run: as §1
[4] = Inhibition of Mycobacterium tuberculosis recombinant riboflavin synthase at enzyme-substrate-inhibitor complex state after 30 mins by fluorescence assay; how it was run: as §2

T1 sequence (P9WHE9 whole entry): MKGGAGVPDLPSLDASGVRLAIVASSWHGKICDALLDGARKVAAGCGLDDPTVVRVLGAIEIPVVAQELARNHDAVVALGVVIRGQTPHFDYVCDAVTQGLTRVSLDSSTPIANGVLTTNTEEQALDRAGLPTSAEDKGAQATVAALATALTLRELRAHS

CCOC(=O)C(=O)Nc1c(Cl)[nH]c(=O)[nH]c1=O showed a pKi [1] of 3.08.
For O=C1Nc2ccc(S(=O)(=O)NCCCCCCOP(=O)(O)O)c3cccc1c23, the pKi [2] was 5.01, the pKi [3] was 3.14 and the pKi [4] was 3.05.
O=C1Nc2ccc(S(=O)(=O)NCCOP(=O)(O)O)c3cccc1c23 showed a pKi [1] of 3.59.
Compound O=C1Nc2ccc(S(=O)(=O)NCCCCC(F)(F)P(=O)(O)O)c3cccc1c23 has a pKi [2] of 5.39, a pKi [1] of 3.08 and a pKi [3] of 3.29. It also gave a pKi [4] of less than 3.00.
In the case of O=C1Nc2ccc(S(=O)(=O)NCCCOP(=O)(O)O)c3cccc1c23, the pKi [1] was 4.00.
O=C1Nc2ccc(S(=O)(=O)NCCCCOP(=O)(O)O)c3cccc1c23 showed a pKi [1] of 4.42.
O=C(O)CNS(=O)(=O)c1ccc2c3c(cccc13)C(=O)N2 showed a pKi [1] of 4.15.
